Non-standard residues stand in square brackets, D forms with d. Residues, ends and D or L forms follow the SMILES beside them. ξ: configuration not given here. *: point of attachment. Tyr(3,5-I2) = N[C@@H](Cc1cc(I)c(O)c(I)c1)C(=O)O; Bip = N[C@@H](Cc1ccc(-c2ccccc2)cc1)C(=O)O; Tyr(3-I) = N[C@@H](Cc1ccc(O)c(I)c1)C(=O)O; Dip = N[C@H](C(=O)O)C(c1ccccc1)c1ccccc1; 1Nal = N[C@@H](Cc1cccc2ccccc12)C(=O)O; 2Nal = N[C@@H](Cc1ccc2ccccc2c1)C(=O)O; Cha = N[C@@H](CC1CCCCC1)C(=O)O; OCH2CH2Ph = c1ccc(CCO*)cc1; ξαMeS = CC(N)(CO)C(=O)O; X3 = c1ccc(CCCCO*)cc1; NHBn = c1ccc(CN*)cc1; OBn = c1ccc(CO*)cc1; X2 = CCCCO*
Legend:
[1] = target: T1, Myosin light chain kinase, smooth muscle (Gallus gallus, UniProt P11799); experiment: Inhibition of calmodulin-independent form of myosin light chain kinase isolated from chicken gizzard.
How it was run: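 Chicken gizzard MLCK made calmodulin-independent by limited trypsin digestion. It was started with ATP and stopped with HCl. Phosphate in substrate was counted on phosphocellulose filters. IC50 was read graphically from duplicates at four concentrations and reported as the mean, or as % inhibition at one concentration.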

[2] = target: T1, Myosin light chain kinase, smooth muscle; experiment: Inhibition of native form of chicken MLCK (myosin light chain kinase)
How it was run: (§1)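 Native calmodulin-dependent gizzard MLCK, over 95% homogeneous, with 200 nM calmodulin, 1 mM EGTA and about 200 μM excess free Ca2+. Started with ATP and stopped with HCl; phosphocellulose filter counting. Graphical IC50 from duplicates at four concentrations, or % inhibition at a single concentration.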

[3] = target: Myosin light chain kinase, smooth muscle (Gallus gallus) (UniProt P11799); experiment: Inhibition of native form of myosin light chain kinase at from chicken gizzard 100 uM; how it was run: as §1
Chain of Myosin light chain kinase, smooth muscle (Gallus gallus) (P11799 whole entry): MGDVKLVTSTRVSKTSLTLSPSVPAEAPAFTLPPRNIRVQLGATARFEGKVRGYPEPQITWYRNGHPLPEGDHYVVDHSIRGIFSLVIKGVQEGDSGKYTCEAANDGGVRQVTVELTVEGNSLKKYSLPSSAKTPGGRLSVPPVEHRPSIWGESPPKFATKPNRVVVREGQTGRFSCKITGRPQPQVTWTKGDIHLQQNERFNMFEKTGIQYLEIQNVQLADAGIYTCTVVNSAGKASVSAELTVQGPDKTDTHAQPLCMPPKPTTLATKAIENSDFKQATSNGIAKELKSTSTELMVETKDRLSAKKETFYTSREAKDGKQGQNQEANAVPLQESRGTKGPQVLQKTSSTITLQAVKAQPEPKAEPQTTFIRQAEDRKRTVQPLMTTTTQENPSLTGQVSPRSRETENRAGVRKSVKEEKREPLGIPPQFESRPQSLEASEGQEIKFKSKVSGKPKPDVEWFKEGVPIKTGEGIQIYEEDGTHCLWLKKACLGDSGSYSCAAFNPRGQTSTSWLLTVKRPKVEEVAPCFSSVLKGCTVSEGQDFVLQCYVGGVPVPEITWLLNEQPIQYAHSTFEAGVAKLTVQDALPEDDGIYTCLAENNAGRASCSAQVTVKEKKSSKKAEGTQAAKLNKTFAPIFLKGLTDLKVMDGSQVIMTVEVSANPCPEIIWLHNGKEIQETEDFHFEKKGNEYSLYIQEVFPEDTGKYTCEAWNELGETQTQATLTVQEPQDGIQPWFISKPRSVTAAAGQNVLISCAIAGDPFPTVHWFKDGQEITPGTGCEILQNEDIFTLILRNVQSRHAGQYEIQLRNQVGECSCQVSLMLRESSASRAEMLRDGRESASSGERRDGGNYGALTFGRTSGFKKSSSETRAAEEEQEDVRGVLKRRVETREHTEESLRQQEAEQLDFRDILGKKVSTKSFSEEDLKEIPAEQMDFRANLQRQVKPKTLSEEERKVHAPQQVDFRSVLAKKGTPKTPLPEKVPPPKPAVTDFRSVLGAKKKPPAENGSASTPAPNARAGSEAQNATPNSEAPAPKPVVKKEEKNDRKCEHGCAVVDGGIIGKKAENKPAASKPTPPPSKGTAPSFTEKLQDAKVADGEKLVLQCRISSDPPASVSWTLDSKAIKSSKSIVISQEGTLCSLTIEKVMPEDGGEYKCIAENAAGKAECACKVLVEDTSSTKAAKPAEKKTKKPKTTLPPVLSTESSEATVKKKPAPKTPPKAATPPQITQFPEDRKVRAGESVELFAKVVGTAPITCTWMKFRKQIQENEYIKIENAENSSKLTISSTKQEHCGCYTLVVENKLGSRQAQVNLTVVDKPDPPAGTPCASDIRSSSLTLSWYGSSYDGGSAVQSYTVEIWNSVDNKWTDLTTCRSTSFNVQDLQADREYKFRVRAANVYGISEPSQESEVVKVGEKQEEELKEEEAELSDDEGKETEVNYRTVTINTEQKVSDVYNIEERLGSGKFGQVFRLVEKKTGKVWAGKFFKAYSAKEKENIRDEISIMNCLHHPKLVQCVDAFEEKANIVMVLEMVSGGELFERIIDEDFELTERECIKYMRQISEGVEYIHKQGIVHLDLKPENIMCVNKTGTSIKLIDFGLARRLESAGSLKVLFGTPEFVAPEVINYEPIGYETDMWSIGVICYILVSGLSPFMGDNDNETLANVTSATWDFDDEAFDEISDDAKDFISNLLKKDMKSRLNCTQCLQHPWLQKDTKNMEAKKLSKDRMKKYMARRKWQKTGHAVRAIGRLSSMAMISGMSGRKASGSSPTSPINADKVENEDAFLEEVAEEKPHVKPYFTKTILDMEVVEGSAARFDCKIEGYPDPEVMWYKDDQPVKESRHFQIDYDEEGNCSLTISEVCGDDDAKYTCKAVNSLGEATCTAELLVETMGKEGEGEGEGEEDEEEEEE

T1 sequence (P11799 whole entry): as above

Row | IC50 [1] | IC50 [2] | inhibition [3] | Structure (SMILES)
1 | 64 µM |  |  | CC(C)[C@H](NC(=O)[C@H](CC(N)=O)NC(=O)[C@@H](N)CO)C(=O)N[C@@H](Cc1ccccc1)C(=O)N[C@H](C)C(=O)OCc1ccccc1
2 | 3.9 µM |  |  | CC(C)[C@H](NC(=O)[C@H](CC(N)=O)NC(=O)[C@@H](N)CO)C(=O)N[C@H](/C=C/C=C/c1ccccc1)Cc1ccccc1
3 | 17 µM |  |  | CC(C)[C@H](NC(=O)[C@H](CC(N)=O)NC(=O)[C@@H](N)CO)C(=O)N[C@H](/C=C\[C@@H](C)COCc1ccccc1)Cc1ccccc1
4 | 12 µM | 5 µM |  | CC(C)[C@H](NC(=O)[C@H](CC(N)=O)NC(=O)[C@H](N)CO)C(=O)N[C@@H](Cc1ccccc1)C(=O)N[C@@H](C)C(=O)OCc1ccccc1
5 | 12 µM |  |  | CC(C)[C@H](NC(=O)[C@H](CC(N)=O)NC(=O)[C@@H](N)CO)C(=O)N[C@H](CCCCc1ccccc1)Cc1ccccc1
6 | 36 µM |  |  | CC(C)[C@@H](/C=C/[C@@H](Cc1ccccc1)C(=O)N[C@@H](C)C(=O)OCc1ccccc1)NC(=O)[C@H](CC(N)=O)NC(=O)[C@@H](N)CO
7 | 278 µM |  |  | CC(C)[C@H](/C=C/[C@H](CC(N)=O)NC(=O)[C@@H](N)CO)C(=O)N[C@@H](Cc1ccccc1)C(=O)N[C@@H](C)C(=O)NCc1ccccc1
8 |  | 12 µM |  | CC(C)[C@@H](NC(=O)[C@@H](CC(N)=O)NC(=O)[C@H](N)CO)C(=O)N[C@H](Cc1ccccc1)C(=O)N[C@H](C)C(=O)OCc1ccccc1
9 |  |  | 0% | CC(C)[C@@H](NC(=O)[C@H](CC(N)=O)NC(=O)[C@@H](N)CO)C(=O)N[C@@H](Cc1ccccc1)C(=O)N[C@@H](C)C(=O)OCc1ccccc1
10 |  |  | 0% | CC(C)[C@H](NC(=O)[C@@H](CC(N)=O)NC(=O)[C@@H](N)CO)C(=O)N[C@@H](Cc1ccccc1)C(=O)N[C@@H](C)C(=O)OCc1ccccc1
11 |  | 8 µM |  | CC(C)[C@H](NC(=O)[C@H](CC(N)=O)NC(=O)[C@@H](N)CS)C(=O)N[C@@H](Cc1ccccc1)C(=O)N[C@@H](C)C(=O)OCc1ccccc1 (H-CNVFA-OBn)
12 |  | 200 µM |  | CC(C)[C@H](NC(=O)[C@H](CC(N)=O)NC(=O)[C@@H]1CCCN1)C(=O)N[C@@H](Cc1ccccc1)C(=O)N[C@@H](C)C(=O)OCc1ccccc1 (H-PNVFA-OBn)
13 | 18 µM |  |  | CC(C)[C@H](NC(=O)[C@H](C)NC(=O)[C@@H](N)CO)C(=O)N[C@@H](Cc1ccccc1)C(=O)N[C@@H](C)C(=O)OCc1ccccc1 (H-SAVFA-OBn)
14 |  |  | 0% | CC(C)[C@H](NC(=O)[C@H](CC(=O)O)NC(=O)[C@@H](N)CO)C(=O)N[C@@H](Cc1ccccc1)C(=O)N[C@@H](C)C(=O)OCc1ccccc1 (H-SDVFA-OBn)
15 |  | 50 µM |  | C[C@H](NC(=O)[C@H](Cc1ccccc1)NC(=O)[C@H](Cc1ccccc1)NC(=O)[C@H](CC(N)=O)NC(=O)[C@@H](N)CO)C(=O)OCc1ccccc1 (H-SNFFA-OBn)
16 |  | 30 µM |  | CSCC[C@H](NC(=O)[C@H](CC(N)=O)NC(=O)[C@@H](N)CO)C(=O)N[C@@H](Cc1ccccc1)C(=O)N[C@@H](C)C(=O)OCc1ccccc1 (H-SNMFA-OBn)
17 | 190 µM |  |  | C[C@H](NC(=O)[C@H](Cc1ccccc1)NC(=O)[C@@H](NC(=O)[C@H](CC(N)=O)NC(=O)[C@@H](N)CO)[C@@H](C)O)C(=O)OCc1ccccc1 (H-SNTFA-OBn)
18 |  | 160 µM |  | CC(C)[C@H](NC(=O)[C@H](CC(N)=O)NC(=O)[C@@H](N)CO)C(=O)N[C@@H](Cc1ccccc1)C(=O)OCc1ccccc1 (H-SNVF-OBn)
19 | 16 µM | 15 µM |  | CC(C)[C@H](NC(=O)[C@H](CC(N)=O)NC(=O)[C@@H](N)CO)C(=O)N[C@@H](Cc1ccccc1)C(=O)N[C@@H](C)C(=O)NCc1ccccc1 (H-SNVFA-NHBn)
20 | 185 µM |  |  | CCCCOC(=O)[C@H](C)NC(=O)[C@H](Cc1ccccc1)NC(=O)[C@@H](NC(=O)[C@H](CC(N)=O)NC(=O)[C@@H](N)CO)C(C)C (H-SNVFA-X2)
21 |  | 19 µM |  | CC(C)[C@H](NC(=O)[C@H](CC(N)=O)NC(=O)[C@@H](N)CO)C(=O)N[C@@H](Cc1ccccc1)C(=O)N[C@@H](C)C(=O)OCCCCc1ccccc1 (H-SNVFA-X3)
22 |  | 43 µM |  | CC(C)[C@H](NC(=O)[C@H](CC(N)=O)NC(=O)[C@@H](N)CO)C(=O)N[C@@H](Cc1ccccc1)C(=O)N[C@@H](CO)C(=O)OCc1ccccc1 (H-SNVFS-OBn)
23 |  | 12 µM |  | CC(C)[C@H](NC(=O)[C@H](CC(N)=O)NC(=O)[C@@H](N)CO)C(=O)N[C@@H](Cc1ccc2ccccc2c1)C(=O)N[C@@H](C)C(=O)OCc1ccccc1 (H-SNV[2Nal]A-OBn)
24 | 5 µM | 1 µM |  | CC(C)[C@H](NC(=O)[C@H](CC(N)=O)NC(=O)[C@@H](N)CO)C(=O)N[C@@H](Cc1ccc(-c2ccccc2)cc1)C(=O)N[C@@H](C)C(=O)OCc1ccccc1 (H-SNV[Bip]A-OBn)
25 |  | 12 µM |  | CC(C)[C@H](NC(=O)[C@H](CC(N)=O)NC(=O)[C@@H](N)CO)C(=O)N[C@@H](CC1CCCCC1)C(=O)N[C@@H](C)C(=O)OCc1ccccc1 (H-SNV[Cha]A-OBn)
26 |  | 7 µM |  | CC(C)[C@H](NC(=O)[C@H](CC(N)=O)NC(=O)[C@@H](N)CO)C(=O)N[C@@H](Cc1cc(I)c(O)c(I)c1)C(=O)N[C@@H](C)C(=O)OCc1ccccc1 (H-SNV[Tyr(3,5-I2)]A-OBn)
27 |  | 1 µM |  | CC(C)[C@H](NC(=O)[C@H](CC(N)=O)NC(=O)[C@@H](N)CO)C(=O)N[C@@H](Cc1ccc(O)c(I)c1)C(=O)N[C@@H](C)C(=O)OCc1ccccc1 (H-SNV[Tyr(3-I)]A-OBn)
28 | 24 µM |  |  | CC(C)[C@H](NC(=O)[C@@H](NC(=O)[C@@H](N)CO)C(C)C)C(=O)N[C@@H](Cc1ccccc1)C(=O)N[C@@H](C)C(=O)OCc1ccccc1 (H-SVVFA-OBn)
29 |  | 18 µM |  | CC(C)[C@H](NC(=O)[C@H](CC(N)=O)NC(=O)[C@@H](N)[C@@H](C)O)C(=O)N[C@@H](Cc1ccccc1)C(=O)N[C@@H](C)C(=O)OCc1ccccc1 (H-TNVFA-OBn)

Further lines, the compound ahead of its results:

Row | Structure (SMILES) | IC50 [1] | IC50 [2] | inhibition [3]
30 | CC(C)[C@H](NC(=O)[C@H](CC(N)=O)NC(=O)[C@@H](N)CO)C(=O)N[C@H](Cc1ccccc1)C(=O)N[C@@H](C)C(=O)OCc1ccccc1 | 75 µM |  | 
31 | CC(C)[C@@H](CN[C@@H](Cc1ccccc1)C(=O)N[C@@H](C)C(=O)OCc1ccccc1)NC(=O)[C@H](CC(N)=O)NC(=O)[C@@H](N)CO | 262 µM |  | 
32 | CC(C)[C@H](NC(=O)[C@H](CC(N)=O)NC(=O)[C@@H]1C[C@H](O)CN1)C(=O)N[C@@H](Cc1ccccc1)C(=O)N[C@@H](C)C(=O)OCc1ccccc1 |  | 56 µM | 
33 | CC(C)[C@@H](NC(=O)[C@@H](CC(N)=O)NC(=O)[C@@H](N)CO)C(=O)N[C@@H](Cc1ccccc1)C(=O)N[C@@H](C)C(=O)OCc1ccccc1 | 186 µM |  | 
34 | CC(C)[C@H](NC(=O)[C@H](CC(N)=O)NC(=O)[C@@H](N)CO)C(=O)N[C@H](/C=C/[C@@H](C)COCc1ccccc1)Cc1ccccc1 | 23 µM |  | 
35 | CC(C)[C@H](NC(=O)[C@H](CC(N)=O)NC(=O)[C@@H](N)CO)C(=O)N[C@H](/C=C/C(CCCc1ccccc1)CCCc1ccccc1)Cc1ccccc1 | 0.6 µM |  | 
36 | CC(C)[C@H](NC(=O)[C@@H](CC(N)=O)NC(=O)[C@H](N)CO)C(=O)N[C@@H](Cc1ccccc1)C(=O)N[C@@H](C)C(=O)OCc1ccccc1 |  |  | 14%
37 | CC(C)[C@H](NC(=O)[C@H](CC(N)=O)NC(=O)[C@H](CO)NC(=O)[C@@H](NC(=O)[C@H](C)N)[C@@H](C)O)C(=O)N[C@@H](Cc1ccccc1)C(=O)N[C@@H](C)C(=O)OCc1ccccc1 (H-ATSNVFA-OBn) |  | 31 µM | 
38 | CC(C)[C@H](NC(=O)[C@H](CC(N)=O)NC(=O)CN)C(=O)N[C@@H](Cc1ccccc1)C(=O)N[C@@H](C)C(=O)OCc1ccccc1 (H-GNVFA-OBn) |  |  | 37%
39 | CSCC[C@H](N)C(=O)N[C@@H](CC(N)=O)C(=O)N[C@H](C(=O)N[C@@H](Cc1ccccc1)C(=O)N[C@@H](C)C(=O)OCc1ccccc1)C(C)C (H-MNVFA-OBn) |  | 76 µM | 
40 | CC(C)[C@H](NC(=O)[C@H](CC(N)=O)NC(=O)[C@H](CO)NC(=O)[C@@H](NC(=O)[C@H](C)NC(=O)[C@@H](N)CCCNC(=N)N)[C@@H](C)O)C(=O)N[C@@H](Cc1ccccc1)C(=O)N[C@@H](C)C(=O)OCc1ccccc1 (H-RATSNVFA-OBn) |  | 38 µM | 
41 | CC(C)[C@H](NC(=O)CNC(=O)[C@@H](N)CO)C(=O)N[C@@H](Cc1ccccc1)C(=O)N[C@@H](C)C(=O)OCc1ccccc1 (H-SGVFA-OBn) |  | 450 µM | 
42 | CC(C)C[C@H](NC(=O)[C@H](CC(N)=O)NC(=O)[C@@H](N)CO)C(=O)N[C@@H](Cc1ccccc1)C(=O)N[C@@H](C)C(=O)OCc1ccccc1 (H-SNLFA-OBn) |  | 3 µM | 
43 | CC(C)[C@H](NC(=O)[C@H](CC(N)=O)NC(=O)[C@@H](N)CO)C(=O)N[C@@H](Cc1ccccc1)C(=O)N[C@@H](C)C(=O)OCCc1ccccc1 (H-SNVFA-OCH2CH2Ph) | 50 µM | 15 µM | 
44 | CC(C)[C@H](NC(=O)[C@H](CC(N)=O)NC(=O)[C@@H](N)CO)C(=O)N[C@@H](Cc1c[nH]c2ccccc12)C(=O)N[C@@H](C)C(=O)OCc1ccccc1 (H-SNVWA-OBn) |  | 6 µM | 
45 | CC(C)[C@H](NC(=O)[C@H](CC(N)=O)NC(=O)[C@@H](N)CO)C(=O)N[C@@H](Cc1ccc(O)cc1)C(=O)N[C@@H](C)C(=O)OCc1ccccc1 (H-SNVYA-OBn) |  | 45 µM | 
46 | CC(C)[C@H](NC(=O)[C@H](CC(N)=O)NC(=O)[C@@H](N)CO)C(=O)N[C@@H](Cc1cccc2ccccc12)C(=O)N[C@@H](C)C(=O)OCc1ccccc1 (H-SNV[1Nal]A-OBn) | 2 µM | 2 µM | 
47 | CC(C)[C@H](NC(=O)[C@H](CC(N)=O)NC(=O)[C@@H](N)CO)C(=O)N[C@H](C(=O)N[C@@H](C)C(=O)OCc1ccccc1)C(c1ccccc1)c1ccccc1 (H-SNV[Dip]A-OBn) |  | 6 µM | 
48 | CC(C)[C@H](NC(=O)[C@H](CC(N)=O)NC(=O)[C@H](CO)NC(=O)[C@@H](N)[C@@H](C)O)C(=O)N[C@@H](Cc1ccccc1)C(=O)N[C@@H](C)C(=O)OCc1ccccc1 (H-TSNVFA-OBn) |  | 15 µM | 
49 | CC(C)[C@H](NC(=O)[C@H](CC(N)=O)NC(=O)C(C)(N)CO)C(=O)N[C@@H](Cc1ccccc1)C(=O)N[C@@H](C)C(=O)OCc1ccccc1 (some centres undefined) (H-[ξαMeS]NVFA-OBn) |  | 350 µM | 
